Compound activity: PubChem, several laboratories
ALR inh = inhibitors of human ALR sulfhydryl oxidase, primary screen, biochemical, H2O2 detection, HRP-luminol luminescence, single point; FAD-linked sulfhydryl oxidase ALR (Homo sapiens), P55789; purified ALR, DTT oxidation; inhibition, % (test concentration not listed); 290,000 tested, 3.8% active; AID 485317, 2010;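 active means mean replicate inhibition above about 79%, with every replicate also reaching it, limit read from the data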
PfM18AAP inh-1 = PfM18AAP inhibitors, malaria aminopeptidase, primary screen, biochemical, QFRET, recombinant enzyme | M18 aspartyl aminopeptidase (Plasmodium falciparum 3D7) | 290,000 tested, 1.2% active | inhibition, % at 7.35 µM | H-Glu-NHMec fluorogenic cleavage;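 active means inhibition above the campaign mean inhibition over all tested compounds plus 3 SD, cut at about 28% in these data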;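 further: 0% = plate median of test compound wells and 100% = 2 mM ZnCl2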
Rtt109 Vps75 = inhibitors of C. albicans Rtt109/Vps75 HAT, primary screen, biochemical, ThioGlo CoA-SH fluorescence, plate reader | Histone acetyltransferase RTT109 (Candida albicans (strain SC5314 / ATCC MYA-2876)), … | purified Rtt109/Vps75, 4 h | inhibition, % at 34.9 µM | 330,000 tested, 0.16% active | AID 540336, 2011;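 active means inhibition of at least 50% in every replicate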
Target sequence (Q5AAJ8 whole entry, looked up): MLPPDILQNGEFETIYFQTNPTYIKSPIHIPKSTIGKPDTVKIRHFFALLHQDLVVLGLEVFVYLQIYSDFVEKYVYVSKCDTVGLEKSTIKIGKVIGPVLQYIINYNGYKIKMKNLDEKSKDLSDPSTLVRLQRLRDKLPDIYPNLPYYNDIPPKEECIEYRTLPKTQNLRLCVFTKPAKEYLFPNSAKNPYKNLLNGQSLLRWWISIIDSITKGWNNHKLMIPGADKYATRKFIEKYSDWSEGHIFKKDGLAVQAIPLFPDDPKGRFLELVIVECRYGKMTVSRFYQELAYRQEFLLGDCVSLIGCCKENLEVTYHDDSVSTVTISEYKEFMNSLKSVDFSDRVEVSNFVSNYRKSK
FAS TE block = FAS thioesterase domain inhibitors, primary screen, biochemical, fluorescence intensity, uHTS | Fatty acid synthase (Homo sapiens), P49327 | recombinant FAS-TE, OMFH fluorogenic substrate, fluorescence endpoint | inhibition, % at 15 µM | 360,000 tested, 0.67% active | AID 602261, 2012;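 active means compounds whose normalised, plate-corrected inhibition of enzyme fluorescence in the single-dose primary screen is 50% or more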;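 further: 0% = DMSO with enzyme and 100% = substrate without enzyme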
UCH37 DUB inh = inhibitors of human UCH37 deubiquitinase, primary screen, biochemical, Ub-AMC cleavage, fluorescence | purified proteasome/UCH37 | 330,000 tested, 0.33% active | inhibition, % (no concentration beside the values) | Ubiquitin carboxyl-terminal hydrolase isozyme L5 (Homo sapiens), Q9Y5K5;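 active means mean inhibition over replicate wells above about 20%, limit read from the data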;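 further: 0% = compound-free wells with enzyme and 100% = wells lacking proteasome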
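Test system – human UCH37 enzyme supplied as purified proteasome complex · Incubation – 30 min preincubation with enzyme, 25 min cleavage at room temperature · Detection – AMC fluorescence from Ub-AMC cleavage, excitation 355 nm, emission 460 nm · Benchmarks – no-proteasome wells (full inhibition) and compound-free wells (no inhibition)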
HDAC3 inhib = HDAC3 deacetylase inhibitors, primary screen, biochemical, fluorescence, cell-free homogeneous | Histone deacetylase 3 (Homo sapiens), O15379 | recombinant HDAC3, fluorogenic peptide/trypsin coupled | inhibition, % at 8.3 µM | 320,000 tested, 0.15% active; in the data active means inhibition above about 26%, passing the limit was not always enough
PfM18AAP inh-2 = PfM18AAP inhibitors, malaria aminopeptidase, confirmation, biochemical, QFRET, recombinant enzyme, triplicate. inhibition, % at 7.35 µM. AID 2170, 2009. H-Glu-NHMec fluorogenic cleavage. shares compounds with PfM18AAP inh-1. 2,400 tested, 28% active;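 active means mean inhibition over replicate wells above the hit cutoff set for the earlier primary screen, cut at about 29% in these data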;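 further: 0% = median of test compound wells and 100% = 2 mM ZnCl2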
CTSL1 counter = cathepsin L1 inhibitors, retest, confirmation, counter-screen for PFM18AAP inhibitor project, biochemical, QFRET, triplicate. shares compounds with PfM18AAP inh-1. purified cathepsin L1, Z-Leu-Arg-MCA fluorescence. inhibition, % at 5.96 µM. 2,400 tested, under 10 active;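 active means average inhibition across replicates above the hit cutoff set in the earlier primary screen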;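 further: 0% = median of test compound wells and 100% = Z-Phe-Ala-diazomethylketone 1 µM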
* = called active by the depositor; · = not tested or not shown. An excerpt weighted towards active compounds, which were near 4.6% of everything screened.

SMILES	ALR inh	PfM18AAP inh-1	Rtt109 Vps75	FAS TE block	UCH37 DUB inh	HDAC3 inhib	PfM18AAP inh-2	CTSL1 counter
O=C(CCn1cnc(-c2ccccc2)c1-c1ccccc1)NN=Cc1ccccc1O	·	·	·	·	-7	·	·	·
Cc1[nH]nc2c1[C@@H](c1ccccc1[N+](=O)[O-])C(C#N)=C(N)O2	-26	36*	17	20	-4	2	10	3
CC(=O)C1=C(c2ccccc2)NC(=O)NC1c1ccc2c(c1)OCO2 (stereo unspecified)	-11	2	5	-3	4	2	·	·
O=C(Nc1ccc2c(c1)OCO2)NC1(C(F)(F)F)Oc2ccccc2O1	-13	57*	·	-1	6	-8	18	0
COc1cc(/C=N/Nc2nc3ccccc3o2)cc(OC)c1O	99*	43*	-16	-8	·	4	23	4
Cc1ccc(S(=O)(=O)Nc2ccc(O)c3cccnc23)cc1	95*	49*	128*	-2	2	2	30*	-11
COc1ccc(/C=C(\C#N)c2nc3ccccc3[nH]2)cc1O	·	9	-2	0	·	·	·	·
O=C(COc1ccccc1-c1ccccc1)NN=Cc1ccc2ccccc2c1	·	·	·	·	0	·	·	·
COC(=O)c1sccc1NC(=O)CSCCc1ccccn1	-1	5	6	-6	5	8	·	·
CCCCOc1ccc(C(=O)N/C(=C\c2cccc([N+](=O)[O-])c2)C(=O)OCCC)cc1	2	14	-11	12	-1	-1	·	·
CC(C)(C)c1ccc(C2=CSC3=NCCN23)cc1	·	4	5	-121	4	-2	·	·
Cc1sc(NC(=O)C2CCCCC2C(=O)O)c(C(N)=O)c1C (stereo unspecified)	0	36*	9	-9	4	3	-56	-1
O=C1C2Sc3[nH]c(=O)sc3C(c3ccccc3)C2C(=O)N1c1ccc(Cl)cc1 (stereo unspecified)	13	36*	11	4	1	5	-15	-4
O=C(NNS(=O)(=O)c1ccc(F)cc1)c1ccc2c(c1)OCO2	21	50*	-4	-3	4	-14	11	2
Cc1cc(C)nc(SCC(=O)Nn2cnnc2)n1	-2	53*	5	-5	0	-8	41*	-5
CCn1c(SCC(=O)NN=Cc2ccccc2OCC(=O)O)nnc1-c1ccc(OC)cc1	·	·	·	·	3	·	·	·
CC1(C)C([N+](=O)[O-])C(c2ccc(F)cc2)NC(c2ccc(F)cc2)C1[N+](=O)[O-] (stereo unspecified)	0	3	9	38	6	11	·	·
CC(=O)N(c1ccc2oc(=O)sc2c1)S(=O)(=O)c1cccc2cccnc12	·	14	135*	4	-1	2	·	·
C/C(=N\Nc1nc(N)cc(Cl)n1)c1cccc([N+](=O)[O-])c1	19	34*	1	0	·	4	-45	3
COc1ccc(C=c2sc3n(c2=O)NC2(c4ccccc4)N(C)C(=O)N(C)C2(c2ccccc2)N=3)cc1 (stereo unspecified)	·	·	·	·	4	·	·	·
CC(=NNC(=O)C1CCCC1)c1ccc(C(C)C)cc1	·	·	·	·	3	·	·	·
Cc1ccc([N+](=O)[O-])cc1N	1	3	-2	-4	8	·	·	·
CCOC(=O)NN=Cc1cc(C)n(-c2cccc3ccccc23)c1C	·	·	·	·	1	·	·	·
CCN(CC)c1ccc(NS(=O)(=O)c2ccc(-c3ccc(=O)[nH]n3)o2)c(C)c1	100*	45*	0	-6	5	1	12	-1
N#C/C(=C\c1ccccc1)C(=O)Nc1nncs1	30	35*	1	-4	3	1	37*	-2
CCNC(=O)c1cccc(S(=O)(=O)N2CCCCCC2)c1	·	36*	-4	-8	2	-2	-36	0
CN(C)CCCN(CCCNC(=O)C=NO)Cc1ccccc1	·	·	·	·	6	·	·	·
CN1CCN(C(=O)c2sc(=S)n(-c3ccccc3)c2N)CC1	28	49*	-5	-11	9	11	17	6
